The inhibition in vivo is the drop in the measured response relative to a control, in per cent. High values mean strong suppression, low ones little suppression. As usually defined, the inhibition is the change of the read-out against control, counted positive when it falls. By Inhibition is commonly meant the change of the read-out against control, counted positive when it falls. Low readings indicate a weak effect, high ones a strong effect.

Activity calls are given as the source filed them. The rule behind the calls is not given here. Some results are limits rather than exact numbers.

Results on 7 molecules are retold here after ChEMBL document CHEMBL1126205, “Novel spirosuccinimides with incorporated isoindolone and benzisothiazole 1,1-dioxide moieties as aldose reductase inhibitors and antihyperglycemic agents” (1992).

The test system of test [1] is Rattus norvegicus. The test is described as follows: In vivo galactitol inhibitory activity measured by its ability to inhibit galactitol accumulation in sciatic nerve at 97 mg/kg/day. The test is classed as functional. Put shortly:
(§1)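 Rats (n = 6) fed 20% galactose for 4 days, with compound given in the diet at the stated daily dose. Galactitol accumulation was measured in lens, sciatic nerve and diaphragm, and % inhibition was taken versus the nontreated group. Means are from three to eight drug-treated tissue samples. Dunnett's multiple comparison test was applied, with p > 0.05 reported as not significant.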

Test [2] deals with Aldo-keto reductase family 1 member B1 (Bos taurus) (UniProt P16116). The test is described as follows: In vitro aldose reductase inhibitory activity measured by NADPH-dependent inhibition of glyceraldehyde reduction in a partially purified bovine lens preparation at 10E-6 M. Put shortly:
(§2)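 Aldose reductase partially purified from bovine lens. Inhibition of NADPH-dependent glyceraldehyde reduction is measured at the single stated concentration and reported as percent inhibition, the mean of two determinations.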

Test [3] has the same target. Description: In vitro aldose reductase inhibitory activity measured by NADPH-dependent inhibition of glyceraldehyde reduction in a partially purified bovine lens preparation at 10E-7 M. Summed up:
as §2

The test system of test [4] is Rattus norvegicus. Description: In vivo galactitol inhibitory activity measured by its ability to inhibit galactitol accumulation in diaphragm at 97 mg/kg/day. The class given is functional. Put shortly:
(§3)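 Rats (n = 6) fed 20% galactose for 4 days, with compound given in the diet at the stated mg/kg per day. Galactitol accumulation in lens, sciatic nerve or diaphragm is scored as percent inhibition versus the non-treated group, as means of 3–8 drug-treated tissue samples. Dunnett's multiple comparison test applies; NS means p > 0.05.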

In test [5] the test system is Rattus norvegicus. The test is described as follows: In vivo galactitol inhibitory activity measured by its ability to inhibit galactitol accumulation in lens at 97 mg/Kg/day; NS=Not significant (% Inhibition). The class given is functional, organism-based. The note with it: Lens of camera-type eye. Put shortly: as §1
For the next test, the system named is Mus musculus. The test is described as follows: Antihyperglycemic activity measured as percent decrease in mice plasma glucose at 100 mg/Kg/day. The test is classed as functional. Summed up: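 Male db/db (C57BL/KsJ) mice, 4–6 per group, dosed at 100 mg/kg per day. Plasma glucose of the drug-treated group is expressed as percent decrease relative to a vehicle-treated control group. Values are mean ± SE, with p < 0.05 marked.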

Test [6] concerns Rattus norvegicus. Description: In vivo galactitol inhibitory activity measured by its ability to inhibit galactitol accumulation in sciatic nerve at 46 mg/Kg/day; NS=Not significant (% Inhibition). The test is classed as functional, organism-based. Put shortly: as §1
For test [7], the system named is Rattus norvegicus. The test is described as follows: In vivo galactitol inhibitory activity measured by its ability to inhibit galactitol accumulation in diaphragm at 46 mg/Kg/day; NS=Not significant (% Inhibition). The test is classed as functional, organism-based. Summed up:
as §3

For test [8], the system named is Rattus norvegicus. Description: In vivo galactitol inhibitory activity measured by its ability to inhibit galactitol accumulation in lens at 46 mg/Kg/day. The test is classed as functional. As to conditions: Lens of camera-type eye. Summed up: as §3
Test [9] has as its system Rattus norvegicus. Description: In vivo galactitol inhibitory activity measured by its ability to inhibit galactitol accumulation in lens at 9 mg/Kg/day; NS=Not significant (% Inhibition). The note with it: Lens of camera-type eye. The class given is functional, organism-based. Put shortly: as §1
In test [10] the test system is Rattus norvegicus. Description: In vivo galactitol inhibitory activity measured by its ability to inhibit galactitol accumulation in lens at 3 mg/Kg/day; NS=Not significant (% Inhibition). The test is classed as functional, organism-based. The note with it: Lens of camera-type eye. Put shortly:
as §3

The subject of test [11] is Rattus norvegicus. The test is described as follows: In vivo galactitol inhibitory activity measured by its ability to inhibit galactitol accumulation in sciatic nerve at 9 mg/Kg/day. The test is classed as functional. Put shortly: as §1
The subject of test [12] is Rattus norvegicus. Description: In vivo galactitol inhibitory activity measured by its ability to inhibit galactitol accumulation in diaphragm at 9 mg/Kg/day. The class given is functional. Put shortly: as §3
For test [13], the system named is Rattus norvegicus. Description: In vivo galactitol inhibitory activity measured by its ability to inhibit galactitol accumulation in diaphragm at 6 mg/Kg/day. The test is classed as functional. Summed up: as §3
Test [14] relates to Rattus norvegicus. The test is described as follows: In vivo galactitol inhibitory activity measured by its ability to inhibit galactitol accumulation in sciatic nerve at 3 mg/Kg/day; NS=Not significant (% Inhibition). The class given is functional, organism-based. Put shortly: as §1
For test [15], the system named is Rattus norvegicus. Description: In vivo galactitol inhibitory activity measured by its ability to inhibit galactitol accumulation in diaphragm at 3 mg/Kg/day. The test is classed as functional. Summed up: as §3
Test [16] relates to Rattus norvegicus. Description: In vivo galactitol inhibitory activity measured by its ability to inhibit galactitol accumulation in sciatic nerve at 6 mg/Kg/day. The test is classed as functional. Put shortly: as §1
Test [17] concerns Rattus norvegicus. Description: In vivo galactitol inhibitory activity measured by its ability to inhibit galactitol accumulation in lens at 6 mg/Kg/day; NS=Not significant (% Inhibition). The note with it: Lens of camera-type eye. The test is classed as functional, organism-based. Summed up: as §3
For test [18], the system named is Rattus norvegicus. The test is described as follows: In vivo galactitol inhibitory activity measured by its ability to inhibit galactitol accumulation in sciatic nerve at 10 mg/Kg/day; NS=Not significant (% Inhibition). The test is classed as functional, organism-based. Put shortly: as §1
Test [19] concerns Rattus norvegicus. The test is described as follows: In vivo galactitol inhibitory activity measured by its ability to inhibit galactitol accumulation in lens at 10 mg/Kg/day; NS=Not significant (% Inhibition). The test is classed as functional. As to conditions: Lens of camera-type eye. Put shortly: as §3
For test [20], the system named is Rattus norvegicus. The test is described as follows: In vivo galactitol inhibitory activity measured by its ability to inhibit galactitol accumulation in sciatic nerve at 6 mg/Kg/day; NS=Not significant (% Inhibition). The test is classed as functional, organism-based. Put shortly:
as §1

The subject of test [21] is Rattus norvegicus. Description: In vivo galactitol inhibitory activity measured by its ability to inhibit galactitol accumulation in diaphragm at 3 mg/Kg/day; NS=Not significant (% Inhibition). The class given is functional, organism-based. Summed up: as §3
In test [22] the test system is Rattus norvegicus. Description: In vivo galactitol inhibitory activity measured by its ability to inhibit galactitol accumulation in diaphragm at 10 mg/Kg/day. The test is classed as functional. Summed up: as §3
Test [23] has as its system Rattus norvegicus. Description: In vivo galactitol inhibitory activity measured by its ability to inhibit galactitol accumulation in diaphragm at 6 mg/Kg/day; NS=Not significant (% Inhibition). The test is classed as functional, organism-based. Put shortly: as §3
Test [24] concerns Rattus norvegicus. Description: In vivo galactitol activity by measuring its ability to inhibit galactitol accumulation in sciatic nerve at 6 mg/Kg/day; NS=Not significant (% Inhibition). The class given is functional, organism-based. Put shortly: as §3
For test [25], the system named is Rattus norvegicus. The test is described as follows: In vivo galactitol inhibitory activity measured by its ability to inhibit galactitol accumulation in sciatic nerve at 3 mg/Kg/day. The test is classed as functional. Put shortly: as §1
The subject of test [26] is Rattus norvegicus. Description: In vivo galactitol inhibitory activity measured by its ability to inhibit galactitol accumulation in lens at 10 mg/Kg/day. The class given is functional. The note with it: Lens of camera-type eye. Put shortly: as §3
In test [27] the test system is Rattus norvegicus. Description: In vivo galactitol inhibitory activity measured by its ability to inhibit galactitol accumulation in lens at 6 mg/Kg/day. The class given is functional, Lens of camera-type eye. As to conditions: Rattus norvegicus, Lens of camera-type eye. Summed up:
as §3

The test system of test [28] is Rattus norvegicus. The test is described as follows: In vivo galactitol inhibitory activity measured by its ability to inhibit galactitol accumulation in lens at 3 mg/Kg/day; NS=Not significant. The test is classed as functional, organism-based. The note with it: Lens of camera-type eye. Put shortly: as §3
The test system of test [29] is Rattus norvegicus. The test is described as follows: In vivo galactitol inhibitory activity measured by its ability to inhibit galactitol accumulation in sciatic nerve at 10 mg/Kg/day. The class given is functional. Put shortly:
as §1

Regarding `O=C1CC2(C(=O)N1)c1cc(Cl)ccc1C(=O)N2Cc1ccc(Br)cc1F` (stereo unspecified), the inhibition in vivo at 97 mg/kg/day with Rattus norvegicus [1] is 24%; in the test with Rattus norvegicus [4] it was 30%. Further, the inhibition in [2] was 70%; in test [3], 13%. Moreover, in the test with Rattus norvegicus [5], the inhibition entry was “inactive”. In the test on Mus musculus, this molecule displayed a Decrease of less than 15%.
With `O=C(O)CN1C(=O)c2ccccc2C12CC(=O)NC2=O` (stereo unspecified), the inhibition entry in the test with Rattus norvegicus [6] and with Rattus norvegicus [7] was “inactive” each time. This molecule showed an inhibition in vivo at 46 mg/kg/day in the test with Rattus norvegicus [8] of 17%.
Consider `CN1C(=O)c2cc(-c3ccccc3)ccc2C12CC(=O)NC2=O` (stereo unspecified), for which the inhibition result with Rattus norvegicus [9], in the test on Rattus norvegicus [10], with Rattus norvegicus [14] and with Rattus norvegicus [17] was “inactive” each time. Besides, the inhibition was determined as 81% in test [2] and 37% in [3]. The inhibition in vivo at 9 mg/kg/day came to 34% with Rattus norvegicus [11] and 55% in the test with Rattus norvegicus [12]. Further, the inhibition in vivo at 6 mg/kg/day in the test with Rattus norvegicus [13] came to 43%; in the test on Rattus norvegicus [16] it was 27%. Also, in the test on Rattus norvegicus [15], the inhibition in vivo at 3 mg/kg/day was 29%. This molecule also displayed a Decrease with Mus musculus of less than 15%.
Regarding `COC(=O)c1ccc2c(c1)C1(CC(=O)NC1=O)N(C)C2=O` (stereo unspecified), the inhibition entry in the test with Rattus norvegicus [10], in the test with Rattus norvegicus [18], with Rattus norvegicus [19], with Rattus norvegicus [20], in the test on Rattus norvegicus [21] and in the test on Rattus norvegicus [14] was “inactive” throughout. Also, the inhibition entry with Rattus norvegicus [23] and in the test on Rattus norvegicus [17] was “inactive” each time. In addition, the inhibition in test [2] worked out at 49%; in test [3], 14%. Moreover, the Decrease with Mus musculus is given as less than 15%. In the test on Rattus norvegicus [22], the inhibition in vivo at 10 mg/kg/day came to 16%.
For the molecule `CN1C(=O)c2ccc(Cl)cc2C12CC(=O)NC2=O` (single isomer, unassigned; (-)), the results for the inhibition in test [2] and in test [3] were 33% and 0%, respectively. The inhibition result in the test with Rattus norvegicus [24] and in the test on Rattus norvegicus [17] was “inactive” each time.
For `Cc1ccc2c(c1)C(=O)N(C)C21CC(=O)NC1=O` (stereo unspecified), the inhibition result in the test on Rattus norvegicus [10], in the test with Rattus norvegicus [18] and in the test on Rattus norvegicus [20] was “inactive” in each case. Further, the results for the inhibition in vivo at 3 mg/kg/day in the test on Rattus norvegicus [25] and in the test with Rattus norvegicus [15] were 20% and 27%, respectively. Besides, the inhibition in test [2] was found to be 61%; in test [3], 26%. Moreover, the figures for the inhibition in vivo at 10 mg/kg/day in the test on Rattus norvegicus [26] and in the test with Rattus norvegicus [22] were 12% and 47%, respectively. The inhibition in vivo at 6 mg/kg/day was found to be 39% in the test with Rattus norvegicus [13] and 13% with Rattus norvegicus [27]. In the test with Mus musculus, this molecule returned a Decrease of less than 15%.
As for `Cc1cccc2c1C(=O)N(C)C21CC(=O)NC1=O` (stereo unspecified), the inhibition result with Rattus norvegicus [28], with Rattus norvegicus [20] and in the test on Rattus norvegicus [14] was “inactive” in each case. Also, the inhibition in [2] is 59%; in [3], 11%. The same molecule gave an Inhibition in the test on Rattus norvegicus [29] of 50%. The inhibition in vivo at 10 mg/kg/day was found to be 63% in the test with Rattus norvegicus [29] (Rattus norvegicus, Sciatic nerve); 29% with Rattus norvegicus [19]; 69% in the test with Rattus norvegicus [22]. The inhibition in vivo at 6 mg/kg/day amounted to 57% in the test on Rattus norvegicus [13] and 28% in the test on Rattus norvegicus [27]. The same molecule returned an inhibition in vivo at 3 mg/kg/day in the test on Rattus norvegicus [15] of 37%.
